SENP8 block-1 – SENP8 protease inhibition | Q96LD8 | purified SENP8, Z-RLRGG-aminoluciferin cleavage, luminescence | inhibition, % at 10 µM | 330,000 compounds, 1.2% hits; in the data active = inhibition above about 50%
Target sequence (Q96LD8 whole entry, looked up): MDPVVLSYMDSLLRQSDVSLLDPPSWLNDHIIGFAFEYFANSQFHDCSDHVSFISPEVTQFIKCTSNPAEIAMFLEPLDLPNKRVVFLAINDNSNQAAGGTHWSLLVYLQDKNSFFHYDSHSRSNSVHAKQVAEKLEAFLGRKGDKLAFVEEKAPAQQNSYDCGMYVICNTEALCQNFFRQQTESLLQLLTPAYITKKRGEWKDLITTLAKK
SENP7 inh – blocks the human protease SENP7; AID 434973; inhibition, % at 5 µM; recombinant SENP7, Z-RLRGG-aminoluciferin luminescence, 40 min; 330,000 compounds, 1.5% hits; Q9BQF6;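 active = inhibition above about 50% at the single test dose, limit read from the data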;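 also: plate controls were DMSO with enzyme for no effect and no enzyme buffer wells for full effect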
SENP6 inh – blocks the human protease SENP6; Recombinant SENP6 catalytic domain, aminoluciferin luminescence; inhibition, % at 10 µM; 330,000 compounds, 1.8% hits; AID 2599;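 active = inhibition above about 50% at the single tested dose, limit read from the data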;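 also: plate controls were DMSO wells with enzyme for no effect and DMSO wells lacking enzyme for full effect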
SENP1 FRET inh – inhibitors of human SENP1 SUMO protease catalytic domain | Q9P0U3 | recombinant SENP1 catalytic domain, CyPet-SUMO1-YPet FRET cleavage | inhibition, % at 10 µM | 360,000 compounds, 0.21% hits;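 active = inhibition at least 30% at 10 µM, raw YFP signal under a set limit, fluorescence ratio 0.5 to 1.5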;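 also: 0% = enzyme with DMSO and 100% = no enzyme wells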
Target sequence (Q9P0U3 419-644 limits assumed): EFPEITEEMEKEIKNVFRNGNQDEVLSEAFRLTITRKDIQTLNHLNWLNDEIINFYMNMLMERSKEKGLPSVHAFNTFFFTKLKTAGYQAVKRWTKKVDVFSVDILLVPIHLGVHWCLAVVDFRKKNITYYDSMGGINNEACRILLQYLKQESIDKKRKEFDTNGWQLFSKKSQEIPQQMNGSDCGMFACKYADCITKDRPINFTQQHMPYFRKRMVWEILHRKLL
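material = recombinant human SENP1 catalytic domain, His6-tagged | quantity = 20 pM enzyme | reagent = 25 nM SUMO1 FRET substrate | compound dosing = 10 µM single point, 0.5% DMSO | timing = 50 min enzyme reaction, room temperature, light-protected | detection = FRET, CFP and YFP emission | control set = no-enzyme low, enzyme-DMSO high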
SENP8 block-2 – inhibitors of human SENP8 protease; recombinant SENP8, Nedd8 substrate fluorescence; inhibition, % at 20 µM; 360,000 compounds, 0.64% hits; in the data active = inhibition mostly above about 40%, no sharp cut-off; inactive = mostly below about 27%
SENP8 conf – confirmation of human SENP8 protease inhibitors. shares compounds with SENP7 inh. Recombinant SENP8, Z-RLRGG-aminoluciferin luminescence, 60 min. inhibition, % at 12.5 µM. 6,200 compounds, 40% hits. AID 488912;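 active = mean inhibition across replicates above about 50%, limit read from the data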
SENP6 conf – human SENP6 inhibition, confirmed; recombinant SENP6, Z-RLRGG-aminoluciferin luminescence; 6,200 compounds, 58% hits; inhibition, % at 12.5 µM; shares compounds with SENP7 inh
SENP7 confirm – human SENP7 inhibition, confirmed | shares compounds with SENP7 inh | recombinant SENP7, Z-RLRGG-aminoluciferin luminescence, 40 min | inhibition, % at 12.5 µM | 6,200 compounds, 69% hits | AID 488917
Casp3 SENP sel – inhibits human caspase-3 in SENP selectivity test; inhibition, % at 12.5 µM; shares compounds with SENP7 inh; purified caspase-3, Z-DEVD-aminoluciferin luminescence, 60 min; 6,200 compounds, 60% hits;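 active = mean inhibition above about 50%, limit read from the data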;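 also: plate controls were enzyme with DMSO for no effect and wells without caspase-3 for full effect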
Target sequence (P42574 28-227 limits assumed): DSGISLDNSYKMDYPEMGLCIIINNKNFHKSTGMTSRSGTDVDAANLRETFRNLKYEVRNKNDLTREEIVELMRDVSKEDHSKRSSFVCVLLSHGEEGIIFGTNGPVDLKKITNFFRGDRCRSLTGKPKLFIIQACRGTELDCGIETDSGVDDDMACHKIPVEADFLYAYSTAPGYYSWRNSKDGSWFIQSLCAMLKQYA
Luc interf – counter-screen for SENP inhibitors: luminescence interference; Pre-incubated SENP8/Z-RLRGG-aminoluciferin, luciferase luminescence interference; 6,200 compounds, 39% hits; shares compounds with SENP7 inh; inhibition, % at 12.5 µM;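 active = mean inhibition above about 50% when retested at one dose, limit read from the data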;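 also: plate controls were DMSO wells with completed reaction for no effect and substrate without enzyme for full effect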
* hit, by the source's call; · = not tested or not shown. Sampled rows, rich in hits. Any-hit rate of the full collection: about 2.5%.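 The calls were made as follows, unless noted: active = mean inhibition above about 50% in the one-dose retest (limit read from the data); inactive = the rest.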

SMILES | SENP8 block-1 | SENP7 inh | SENP6 inh | SENP1 FRET inh | SENP8 block-2 | SENP8 conf | SENP6 conf | SENP7 confirm | Casp3 SENP sel | Luc interf
COc1cc(OC)cc(C(=O)Nc2ccc3c(c2)OCCO3)c1 | 92* | 96* | 98* | -1 | 14 | -4 | 95* | 102* | 96* | 95*
CN(C)/C=C1\Oc2ccc3ccccc3c2C1=O | 1 | -1 | 13 | -23 | -366 | · | · | · | · | ·
CCOc1cc(/C=N/NC(=O)c2ccccn2)ccc1OC(=O)c1cccs1 | 4 | 7 | 0 | 2 | -22 | · | · | · | · | ·
Cc1cccc(-c2noc(-c3ccc(Cl)cc3[N+](=O)[O-])n2)c1 | 7 | 39 | 39 | 1 | 19 | · | · | · | · | ·
Clc1ccc(Sc2cnc3ccccc3n2)cc1 | -22 | -7 | -5 | -4 | -4 | · | · | · | · | ·
Cc1ccc(C(=O)Oc2oc(-c3ccccc3)nc2C=Nc2ccc(N(C)C)cc2)cc1 | -13 | -15 | -19 | -24 | 3 | · | · | · | · | ·
Cc1ccnc(NC(=O)c2cc3ccccc3oc2=O)c1 | 82* | 95* | 72* | -5 | 9 | 24 | 30 | 22 | 55* | 1
Cc1ccc(C2=Nc3ccccc3N=C(C(Cl)Cl)C2)cc1 | 69* | 58* | 84* | -83 | -65 | 38 | 37 | 72* | 86* | 80*
Oc1c(Br)cc(Br)cc1/C=N/c1nccs1 | 2 | 1 | -12 | -20 | -50 | · | · | · | · | ·
CCCc1nc(SCC(=O)N2CCc3ccccc3C2)c2ccccc2n1 | -1 | 98* | -26 | -3 | 18 | 10 | 11 | 10 | 6 | 3
Cc1nc2ccccc2c(C)c1CC(=O)N(C)CC(=O)Nc1cccc(F)c1 | -2 | 2 | -8 | -6 | -43 | · | · | · | · | ·
CC1=NN(C(N)=S)C(=O)C1N=Nc1ccc(O)cc1 (centres undefined) | 13 | 22 | 28 | 4 | 0 | · | · | · | · | ·
COc1cccc2cc(-c3cn4ccc(C)cc4n3)c(=O)oc12 | 23 | 50* | 46 | -7 | -69 | 0 | 4 | 13 | 12 | 4
COc1ccccc1OCc1nc2ccccc2[nH]1 | 13 | 21 | 38 | 1 | 10 | · | · | · | · | ·
COC(=O)C1(NC(=O)CNC(=O)OCc2ccccc2)CCCC1 | · | · | · | -2 | 21 | · | · | · | · | ·
CC1CCCCC1NC1=NCCCS1 (centres undefined) | -5 | 4 | -1 | · | · | · | · | · | · | ·
Cc1cc(NC(=O)c2ccc3c(c2)OCO3)ccc1NC(=O)c1ccccc1 | 61* | 92* | 85* | 2 | 7 | -25 | 32 | 30 | 7 | -3
CC1(C(=O)NCc2cccs2)CCN1C(=O)Cc1ccc(Cl)cc1Cl (centres undefined) | · | · | · | 1 | 8 | · | · | · | · | ·
Clc1ccc(/C=N/Nc2nnc(Cl)c3ccccc23)cc1 | -8 | 22 | -20 | 0 | 14 | · | · | · | · | ·
COc1ccc(CC(=O)NNC2=Nc3cccc4cccc2c34)cc1OC | 7 | 4 | 15 | -144 | -47 | · | · | · | · | ·
O=C(CN1C(=O)NC2(CCCCCC2)C1=O)NCc1ccc(Cl)cc1 | -3 | 0 | 0 | 3 | 3 | · | · | · | · | ·
Cc1ccc(-c2ccc(CCC(=O)O)o2)cc1 | 19 | 25 | 58* | 0 | -1 | 74* | 70* | 86* | 61* | 76*
Cc1ccccc1N=C1Nc2ccccc2CS1 | 74* | 80* | 86* | 3 | 21 | 34 | 79* | 95* | 79* | 45
O=C(/C=C/c1ccccc1)C1C(=O)c2ccccc2C1=O | 3 | 23 | 20 | 2 | 11 | · | · | · | · | ·
COc1cc2c(C#N)c(N3CCc4ccccc4C3)nc(N)c2c(N)n1 | 80* | 38 | 83* | -25 | -265 | 8 | 30 | 19 | 5 | 3
SMILES | SENP8 block-1 | SENP7 inh | SENP6 inh | SENP1 FRET inh | SENP8 block-2 | SENP8 conf | SENP6 conf | SENP7 confirm | Casp3 SENP sel | Luc interf
COc1ccc2sc(NC(=O)c3ccco3)nc2c1 | 87* | 7 | 90* | -1 | -193 | 87* | 90* | 97* | 91* | 86*
Fc1c(CSC(=S)N2CCOCC2)cccc1CSC(=S)N1CCOCC1 | 2 | 4 | -8 | 1 | 24 | · | · | · | · | ·
Cc1cccc(N=C2NC(=O)/C(=C/c3cccs3)S2)c1 | 7 | 7 | 52* | 3 | -8 | 6 | 16 | 23 | 16 | 6
O=C(/C(=N/N=C/c1ccc(O)c(O)c1O)c1ccccc1)c1ccccc1 | 3 | 0 | 8 | 2 | 30 | · | · | · | · | ·
CCCOc1ccc(C(=O)Nc2ccc3c(c2)OCO3)cc1 | 71* | 89* | 82* | -1 | 8 | 14 | 73* | 80* | 84* | 19
O=C1NC(=S)S/C1=C\c1coc2ccc(O)cc2c1=O | 60* | 4 | 81* | 1 | 18 | 7 | 69* | 44 | 37 | 74*
Cc1nccc(-c2cc(-c3ccc(Cl)cc3Cl)no2)n1 | 84* | 88* | 89* | 2 | 0 | 73* | 77* | 94* | 84* | 20
Clc1cccc(OCc2nc(-c3ccncc3)no2)c1 | -12 | 4 | -13 | 1 | 7 | · | · | · | · | ·
O=C(Nc1cc(S(=O)(=O)Nc2ccc(Cl)cc2)ccc1O)c1ccc(S(=O)(=O)N2CCCCCC2)cc1 | 1 | 2 | -10 | 3 | -6 | · | · | · | · | ·
COc1ccc(N(CC(=O)NC2CCCCCC2)S(=O)(=O)c2ccccc2)cc1Cl | -10 | -7 | -15 | 1 | 1 | · | · | · | · | ·
CCCc1ccc(C(=O)O/N=C(\N)c2ccccn2)cc1 | 97* | 100* | 100* | 0 | 19 | 97* | 100* | 102* | 98* | 78*
Cc1ccc(-c2nc(N=Nc3ccc(O)cc3)n[nH]2)cc1 | 3 | 1 | 11 | -1 | 25 | · | · | · | · | ·
CCOc1ccc(Nc2nc(-c3cccnc3)cs2)cc1 | 18 | 70* | 20 | -1 | -1 | -9 | 11 | 11 | 6 | -3
CCCCN(C=O)c1c(CC)nc2ccc(C(=O)N(C)Cc3ccco3)cn12 | · | · | · | -2 | -26 | · | · | · | · | ·
O=C1CC(=O)N(c2ccccc2)c2ccccc21 | 1 | 1 | 2 | 0 | 10 | · | · | · | · | ·
CCOc1ccc(S(=O)(=O)Nc2ccc(C(=O)N/N=C/c3c(C)nn(-c4ccccc4)c3N3CCCC3)cc2)cc1 | -8 | -8 | -3 | 2 | -116 | · | · | · | · | ·
